Source: ChEMBL document CHEMBL5325427
Converted amounts (≈) assume the structure as drawn. The source made the active and inactive calls. The calls are words filed in the database; no cut-off is given here.

Key:
[1] = biological target: Replicase polyprotein 1ab (Severe acute respiratory syndrome coronavirus 2) (UniProt P0DTD1); test: Inhibition of SARS-CoV-2 3CLpro at 10 ug/ml preincubated with enzyme for 30 mins followed by substrate addition and measured after 4 hrs by fluorescence based analysis; conditions: dose 10.0 µg/ml, time 4.5 hrs
Procedure, shortened: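 Recombinant SARS-CoV-2 3CLpro (1.5 ng/μl) was pre-incubated with compound 30 min at RT. Fluorogenic substrate was added to a final 40 μM and incubated 4 h at RT. Fluorescence was read at Ex 360/Em 460 nm. Wells were run in triplicate and blank was subtracted.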

[2] = biological target: Replicase polyprotein 1ab (Severe acute respiratory syndrome coronavirus 2, UniProt P0DTD1); test: Inhibition of recombinant SARS CoV-2 PL protease incubated for 2 hrs followed by substrate addition and measured after 1 hr by fluorescence based analysis
[3] = biological target: Replicase polyprotein 1ab (Severe acute respiratory syndrome coronavirus 2) (UniProt P0DTD1); test: Inhibition of recombinant SARS CoV-2 PL protease at 25 ug/ml incubated for 2 hrs followed by substrate addition and measured after 1 hr by fluorescence based analysis relative to control; conditions: dose 25.0 µg/ml, time 3.0 hrs
[4] = tested on: Vero C1008; test: (§1) Cytotoxicity against African green monkey Vero E6 cells measured after 72 hrs by crystal violet staining based analysis; type: toxicity, cell-based; conditions: chlorocebus sabaeus, vero c1008, 72 h
Procedure, shortened: (§2)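 Vero-E6 cells were seeded at 3 × 10^5 cells/mL, grown 24 h at 37 °C with 5% CO2, then given graded compound concentrations in triplicate for 72 h. Stocks were made in 10% DMSO in DMEM. Cells were fixed in 10% formalin, stained with 0.1% crystal violet, dissolved in methanol and read at A570. CC50 was taken by nonlinear regression of log concentration versus normalised response against untreated cells.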

[5] = tested on: SARS-CoV-2; test: Antiviral activity against SARS-CoV-2 NRC-03-nhCoV infected in african green monkey Vero E6 cells assessed as inhibition of viral growth pre-infected cells with virus for 1 hr followed by compound addition for 1 hr and measured after 72 hrs by crystal violet staining based analysis; type: functional, organism-based; conditions: Severe acute respiratory syndrome coronavirus 2, NRC-03-nhCoV, Vero C1008
[6] = Selectivity index, ratio of CC50 for African green monkey Vero E6 cells to IC50 for antiviral activity against SARS-CoV-2 NRC-03-nhCoV infected in african green monkey Vero E6 cells; type: toxicity, cell-based, Vero C1008; conditions: read-out: Ratio CC50/IC50
[7] = Aqueous solubility of the compound in PBS buffer at pH 7.4 at 200 uM by microplate reader method; type: physicochemical
[8] = Stability in CD-1 mouse liver microsomes assessed as half life at 1 uM in presence of NADPH by LC-MS-MS analysis; type: ADME, Microsome
[9] = Stability in human liver microsomes assessed as half life at 1 uM in presence of NADPH by LC-MS-MS analysis; type: ADME, Microsome
[10] = Stability in CD-1 mouse liver microsomes assessed as compound remaining at 1 uM measured after 60 mins in absence of NADPH by LC-MS-MS analysis; type: ADME, Microsome; conditions: read-out: Stability
Procedure, shortened: (§3)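 Compound was incubated in liver microsomes without NADPH. Percent remaining was measured after 60 min.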

[11] = Stability in human microsomes assessed as compound remaining at 1 uM measured after 60 mins in absence of NADPH by LC-MS-MS analysis; type: ADME, Microsome; conditions: read-out: Stability; procedure, shortened: as §3
[12] = as §1; type: toxicity, cell-based, Vero C1008; conditions: chlorocebus sabaeus, Vero E6 cells; procedure, shortened: as §2

| Compound | inhibition [1] | IC50 [2] [µM] | further results |
| --- | --- | --- | --- |
| COC(=O)C[C@@H]1COc2ccccc2[C@H](C(=O)NC(C)(C)C)N(CCc2c[nH]c3ccc(OC)cc23)C(=O)[C@@H]1c1nnc(-c2cccc(C(F)(F)F)c2)o1 | inactive | – | – |
| COC(=O)[C@@H]1CC2(C(=O)Nc3ccccc32)C2CC[C@@]3(OC)C=CC(=O)C[C@H]3N21 (stereo not given in full) | inactive | 10.3 | – |
| COC(=O)CC1COc2c(cc3c4c2CCCN4CCC3)-c2c(NC(C)(C)C)n3c(-c4ccc(F)cc4)c(C)sc3[n+]21 (stereo not given) | inactive | 5.57 | – |
| C[C@]12C=CC(=O)C[C@H]1N1CCc3cccc4[nH]cc(c34)C1CO2 (stereo not given in full) | inactive | 19.7 | – |
| FC(F)(F)Oc1ccc(N/N=C2/C=C[C@@]3(CC2)CC[C@@H]2NCCc4cccc5[nH]c3c2c45)cc1 | inactive | 27.5 | – |
| Cc1ccc(N)cc1C(=O)N[C@H](C)c1cccc2ccccc12 | inactive | – | – |
| COC(=O)[C@H](Cc1ccc(OC)c(OC)c1)N1CC(c2cc(C)ccc2O)=N[C@@H](Cc2ccc(OC)c(OC)c2)C1=O | inactive | 47.8 | inhibition [3]: 50% |
| CC1(C)[C@H]2COc3ccc4ccccc4c3[C@H]2N=C2SC=C(c3ccc(S(=O)(=O)N4CCOCC4)cc3)N21 | inactive | 0.121 | CC50 [4]: 43.12 µg/mL (≈ 78.7 µM); IC50 [5]: 67.6 µg/mL (≈ 123 µM); selectivity ratio [6]: 0.64; solubility at 200 µM [7]: 56.1 µM (≈ 30.7 µg/mL); t1/2 [8]: 11.2 min; t1/2 [9]: 5.7 min; remaining at 1 h, 1 µM [10]: 92%; remaining at 1 h, 1 µM [11]: 119% |
| CC1=C(c2cccc3c2OCO3)N2C(=N[C@@H]3c4c(ccc5ccccc45)OC[C@@H]3C2(C)C)S1 | inactive | 72.8 | inhibition [3]: 50% |
| COc1ccc2[nH]cc(CCN3C(=O)[C@H](c4nnc(-c5cccc(C(F)(F)F)c5)o4)[C@H](CC(=O)O)COc4ccccc4[C@@H]3C(=O)NC(C)(C)C)c2c1 | inactive | 1.16 | – |
| COC(=O)CC1COc2c(cc3c4c2CCCN4CCC3)-c2c(NC(C)(C)C)n3c(-c4ccccc4)c(-c4ccccc4)sc3[n+]21 (stereo not given) | inactive | – | – |
| CO[C@@]12C=CC(=O)C[C@@H]1[n+]1c(c(NC(C)(C)C)n3c(-c4ccccc4)c(-c4ccccc4)sc31)CC2.O=S(=O)([O-])C(F)(F)F | inactive | – | CC50 at 72 h [12]: 89.7 µg/mL; IC50 [5]: 217 µg/mL; selectivity ratio [6]: 0.41 |
| COc1ccc2[nH]c3c(c2c1)C[C@]1(OC)CC[C@H]2c4c[nH]c5cccc(c45)CCN2[C@@H]1C3 | inactive | 32.6 | – |
